Experimental data collected from several papers.
Protocols differ between the studies behind these lines.
Method: competition with immobilised ligand
RPS6KA2 N-terminal kinase domain: Ribosomal protein S6 kinase alpha-2, N-terminal kinase domain (RPS6KA2, Homo sapiens, UniProt Q15349)
RPS6KA2 C-terminal kinase domain: Ribosomal protein S6 kinase alpha-2, C-terminal kinase domain (RPS6KA2, Homo sapiens, UniProt Q15349)

Structure (SMILES)	target	test	setting	remaining binding [%]
Nc1cnc(N2CCc3cc(S(=O)(=O)Nc4c(F)cc(Cl)cc4F)cc(N4CCCC4=O)c32)nc1	RPS6KA2 N-terminal kinase domain	cell-free assay	1 µM	88
COc1cnc(Nc2cccc(S(N)(=O)=O)c2)nc1N1CCN(c2ccccc2)C(=O)C1	RPS6KA2 N-terminal kinase domain	binding	1 µM	96
COCCOc1nc(-c2ccc(Cl)nc2)nc2c1CN(C(=O)c1ncn3ccccc13)CC2	RPS6KA2 C-terminal kinase domain	cell-free assay	0.1 µM	100
O=C(NCC1CCOCC1)c1n[nH]cc1NC(=O)c1c(F)cccc1F	RPS6KA2 N-terminal kinase domain	binding	1 µM	100
COc1ccc2c(O[C@@H]3C[C@H]4C(=O)N[C@]5(C(=O)O)CC5/C=C\CCCCC[C@H](NC(=O)OC5CCCC5)C(=O)N4C3)cc(-c3csc(NC(=O)C(C)C)n3)nc2c1C (stereo partly drawn)	RPS6KA2 C-terminal kinase domain	cell-free assay	1 µM	100
CCN1CCN(Cc2ccc(C(=O)Nc3ccc(C)c(Oc4ccc5c(c4)CC(=O)N5)c3)cc2C(F)(F)F)CC1	RPS6KA2 N-terminal kinase domain	binding	1 µM	100
C[C@@H](c1cccc(C#N)c1)n1cc(Cl)cc(C(N)=O)c1=N	RPS6KA2 C-terminal kinase domain	cell-free assay	1 µM	100
CN(c1nccc(-c2cnn3ncccc23)n1)C1CC1	RPS6KA2 C-terminal kinase domain	binding	1 µM	100
Cc1cnc(Nc2ccc(C(=O)N3CCC(N4CCCC4)CC3)cc2)nc1-c1cc2ccccc2s1	RPS6KA2 C-terminal kinase domain	binding	1 µM	95
CS(=O)(=O)c1cc(C2(NC(=O)c3cncc4c3cnn4-c3ccc(F)cc3)CC2)ccn1	RPS6KA2 C-terminal kinase domain	cell-free assay	1 µM	88
C[C@@H](c1ccc(-n2cnc3c(N)ncnc32)cc1)N1CCc2nn(C)c(Cc3ccccc3)c2C1=O	RPS6KA2 N-terminal kinase domain	binding	0.1 µM	96
O=C(NCCCN1CCOCC1)c1ccc(Nc2ncc(Cl)c(-c3ccc(Cl)s3)n2)cc1	RPS6KA2 N-terminal kinase domain	binding	1 µM	100
CN(CCCC(F)(F)F)c1nccc(-c2cnn3ncccc23)n1	RPS6KA2 N-terminal kinase domain	binding	1 µM	86
O=C(c1ccc(Nc2nccc(-c3cc4ccccc4s3)n2)cc1)N1CCC(N2CCCC2)CC1	RPS6KA2 C-terminal kinase domain	binding	1 µM	74
CO[C@H]1CC[C@H](CNc2ccc(S(=O)(=O)NC(=O)c3ccc(N4CCN(CC5=C(c6ccc(Cl)cc6)CC(C)(C)CC5)CC4)cc3Oc3cnc4[nH]ccc4c3)cc2[N+](=O)[O-])CC1	RPS6KA2 N-terminal kinase domain	cell-free assay	1 µM	97
O=C(c1ccc(Nc2ncc(Cl)c(-c3ccc(Cl)s3)n2)cc1)N1CCC(N2CCCC2)CC1	RPS6KA2 N-terminal kinase domain	binding	1 µM	100
CN(C)c1nccc(-c2cnc3ncccn23)n1	RPS6KA2 N-terminal kinase domain	binding	1 µM	83

Structure (SMILES)	target	test	setting	remaining binding [%]
CNC(=O)[C@@H]1CC[C@@H](n2c(-c3ccc4cnccc4c3)nc3ccc(C(=O)NCc4cccc(C(N)=O)c4)cc32)C1	RPS6KA2 N-terminal kinase domain	binding	1 µM	100
O=C(Nc1c[nH]nc1C(=O)NC1CCNCC1)c1cc(F)cc(F)c1	RPS6KA2 C-terminal kinase domain	binding	1 µM	100
O=C(c1ccc(Nc2ncc(Cl)c(-c3cc4ccccc4s3)n2)cc1)N1CCC(N2CCCC2)CC1	RPS6KA2 C-terminal kinase domain	binding	1 µM	100
F[C@@H]1CCN(c2nccc(-c3cnn4ncccc34)n2)C1	RPS6KA2 C-terminal kinase domain	binding	1 µM	91
Nc1ncc2c(n1)-c1c([nH]c3ccc(C#CC4CC4)cc13)CCCC2	RPS6KA2 N-terminal kinase domain	binding	1 µM	91
COc1ncc2cc3ccccc3nc2c1C#N	RPS6KA2 N-terminal kinase domain	cell-free assay	5 µM	91
c1cncc(-c2cccc(Nc3nccc(NC4CCCCC4)n3)c2)c1	RPS6KA2 N-terminal kinase domain	binding	10 µM	44
CCOCCn1cc(C(=O)Nc2ccc(-n3nc(-c4cccnc4)cc3C(F)(F)F)cn2)ccc1=O	RPS6KA2 N-terminal kinase domain	cell-free assay	1 µM	84
FC(F)(F)Oc1cccc(-c2cnc3ccc(-c4ccncc4)nn23)c1	RPS6KA2 N-terminal kinase domain	binding	5 µM	79
COc1cnc(Nc2cccc(S(N)(=O)=O)c2)nc1N1CCN(c2ccccc2)CC1	RPS6KA2 C-terminal kinase domain	binding	1 µM	84
N[C@@H]1CCN(c2nccc(-c3cnn4ncccc34)n2)C1	RPS6KA2 C-terminal kinase domain	binding	1 µM	100
COc1ccc2cc(OCC3(C(=O)O)CN(C(=O)c4ccc(F)cc4)C3)ccc2c1	RPS6KA2 C-terminal kinase domain	cell-free assay	1 µM	100
C[C@@H]1CCN(c2nccc(-c3cnn4ncccc34)n2)C1	RPS6KA2 N-terminal kinase domain	binding	1 µM	79
O=C(NCCCN1CCOCC1)c1ccc(Nc2nccc(-c3cc4ccccc4s3)n2)cc1	RPS6KA2 N-terminal kinase domain	binding	1 µM	100
CN(C)c1nccc(-c2cnn3ncccc23)n1	RPS6KA2 N-terminal kinase domain	binding	1 µM	100
C=CC(=O)N1CCC(C(=O)NCC(=O)N2CCN(c3nc(-c4cnc(N)nc4C(F)F)nc(N4CCOCC4)n3)CC2)CC1	RPS6KA2 N-terminal kinase domain	binding	1 µM	82
